Measurements from ChEMBL document CHEMBL3739337, “Alkaloids with Different Carbon Units from Myrioneuron faberi” (J Nat Prod, 2015).

What was measured:
[1] = Cytotoxicity against human Huh7.5 cells; format: cell-based, Huh-7
How it was run: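 Huh7.5 human liver cells grown in DMEM with 10% inactivated fetal bovine serum and 1% penicillin–streptomycin at 37 °C, 5% CO2.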

Hepatitis C virus = assay: Antiviral activity against chimeric HCV FL-J6/JFH/JC1 infected in human Huh7.5 cells assessed as reduction of intracellular viral RNA level after 72 hrs by RT-PCR assay; format: functional, organism-based, Hepacivirus hominis; conditions: FL-J6/JFH/JC1, Huh-7, 72 h
How it was run: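 Huh7.5 cells in DMEM with 10% inactivated FBS at 37 °C, 5% CO2, seeded at 3 × 10^4 cells/cm2. After 24 h they were infected (about 45 IU per cell) and given compound or solvent control at the same time. At 72 h, intracellular HCV RNA was measured against GAPDH by one-step RT-PCR (2ΔΔCT). EC50 was derived by the Reed and Muench method.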

[2] = Therapeutic index, ratio of CC50 for human Huh7.5 cells to EC50 for chimeric HCV FL-J6/JFH/JC1 infected in human Huh7.5 cells; format: cell-based, Huh-7; conditions: read-out: Ratio CC50/EC50

Row | Compound | CC50 [1] [µM] | EC50 (Hepatitis C virus) [µM] | selectivity ratio [2]
1 | O=C1CC[C@@H]2CCC[C@H]3CN4CCCC[C@H]4N1[C@H]23 | > 100 | 30.6 | > 3.3
2 | O=C1CC[C@@H]2CCC[C@H]3CN4CCC[C@H](C[C@H]5CCCN6C[C@@H]7CCC[C@H]8CCC(=O)N([C@H]87)[C@H]56)[C@H]4N1[C@H]23 | > 100 | 10.5 | > 9.5
3 | C1C[C@H]2CCCN3[C@H]2[C@@H](C1)CN1CCCC[C@@H]13 | 95.9 | 7.35 | 13
4 | CCC[C@H](NC(=O)[C@@H]1[C@H]2CCC[C@H]2CN1C(=O)[C@@H](NC(=O)[C@@H](NC(=O)c1cnccn1)C1CCCCC1)C(C)(C)C)C(=O)C(=O)NC1CC1 [TELAPREVIR] | 47.8 | 0.129 | 371
5 | O=CC1=CN2[C@@H]3[C@@H](CCC[C@H]3CN3CCCC[C@@H]32)C1 | > 100 | 3.27 | > 30.6
6 | COC[C@@H]1CCCN2C[C@@H]3CCC[C@H]4CC(C=O)=CN([C@H]43)[C@@H]12 | > 100 | 0.92 | > 109
